# Calls of active or inactive are those of the source. The rule behind the calls is not given here.
# Columns and labels:
# [1] = Anti-inflammatory activity assessed as inhibition of bovine serum albumin denaturation at 10 to 500 ug/ml incubated for 15 mins at 37 degC; format: functional
# Summary of the method: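 Compounds dissolved in minimal DMF, diluted in 0.2 M phosphate buffer pH 7.4 (final DMF <2.5%). 4 mL test solution mixed with 1 mL of 1 mM albumin and held 15 min at 37 °C, then heated 15 min at 70 °C to denature. After cooling, turbidity read at 660 nm. % inhibition calculated against a no-drug control.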
# A549 = test: Cytotoxicity against human A549 cells at 1 to 500 ug/ml incubated for 24 hrs by MTT assay; format: functional, cell-based
# Summary of the method: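 A549 lung cancer cells grown in MEM with 10% FBS, penicillin and streptomycin, at 37 °C under 5% CO2. Compounds made up at 2 mg/mL in DMSO, filter-sterilized, diluted in medium to 1, 10, 50, 100 and 500 μg/mL. Exposure 24 h, 0.1% DMSO control. MTT (5 mg/mL stock) added for 4 h, formazan dissolved in DMSO, read at 545 nm. Triplicate.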
# [2] = Antioxidant activity assessed as DPPH radical scavenging activity; format: physicochemical
# Summary of the method: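 DPPH stock 0.1 mmol in DMSO. 1 mL sample diluted with 2 mL DMSO, mixed with 2 mL DPPH stock, absorbance at 517 nm. Tested at 10–50 μg/mL. % inhibition = [(blank−test)/blank]×100, IC50 derived from the concentration series. Run twice.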
# [3] = Antioxidant activity assessed as H2O2 scavenging activity; format: physicochemical
# Summary of the method: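 H2O2 prepared at 2.0 mM in 0.2 M phosphate buffer pH 7.4. Compounds at 10–50 μg/mL added to 0.6 mL of this solution and made up to 4 mL with buffer. H2O2 absorbance read at 230 nm against a buffer blank. % inhibition = [(blank−test)/blank]×100, IC50 derived from the concentration series.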
SMILES,inhibition [1],Activity (A549),IC50 [2],IC50 [3]
CCN(CC)C(=O)COc1ccc(/C=C/C(=O)/C=C(O)/C=C/c2ccc(OCC(=O)N(CC)CC)c(OC)c2)cc1OC,Active,Active,19.68 µg/mL,68.16 µg/mL
O=C(O)Cc1ccccc1Nc1c(Cl)cccc1Cl,Active,,,
COc1cc(/C=C/C(=O)/C=C(O)/C=C/c2ccc(OCC(=O)NC3CCCCC3)c(OC)c2)ccc1OCC(=O)NC1CCCCC1,Active,Active,16 µg/mL,26.14 µg/mL
COc1cc(/C=C/C(=O)CC(=O)/C=C/c2ccc(O)c(OC)c2)ccc1O [CURCUMIN],Active,Active,14.83 µg/mL,34.71 µg/mL
COc1cc(/C=C/C(=O)/C=C(O)/C=C/c2ccc(OCC(=O)Nc3ccc(C)cc3)c(OC)c2)ccc1OCC(=O)Nc1ccc(C)cc1,Active,Active,22.85 µg/mL,61.98 µg/mL
COc1cc(/C=C/C(=O)/C=C(O)/C=C/c2ccc(OCC(=O)Nc3ccc(Cl)cc3)c(OC)c2)ccc1OCC(=O)Nc1ccc(Cl)cc1,,Active,12.92 µg/mL,65.4 µg/mL
COc1cc(/C=C/C(=O)/C=C(O)/C=C/c2ccc(OCC(=O)Nc3ccc(F)cc3)c(OC)c2)ccc1OCC(=O)Nc1ccc(F)cc1,Active,Active,24.26 µg/mL,70.51 µg/mL
COc1cc(/C=C/C(=O)/C=C(O)/C=C/c2ccc(OCC(=O)N(C)c3ccccc3)c(OC)c2)ccc1OCC(=O)N(C)c1ccccc1,Active,Active,12.05 µg/mL,63.21 µg/mL
COc1cc(/C=C/C(=O)/C=C(O)/C=C/c2ccc(OCC(=O)Nc3ccccc3)c(OC)c2)ccc1OCC(=O)Nc1ccccc1,Active,Active,23.77 µg/mL,63.7 µg/mL
O=C1O[C@H]([C@@H](O)CO)C(O)=C1O [ASCORBIC ACID],,,32.74 µg/mL,67.54 µg/mL
COc1cc(/C=C/C(=O)/C=C(O)/C=C/c2ccc(OCC(=O)Nc3cccc4ccccc34)c(OC)c2)ccc1OCC(=O)Nc1cccc2ccccc12,,Active,12.65 µg/mL,41.4 µg/mL

# — ChEMBL document CHEMBL3616457, “Synthesis and biological evaluation of new symmetric curcumin derivatives” (Bioorg Med Chem Lett, 2015)
